Calls of active or inactive are those of the source. No cut-off for these calls is given here.
Columns and labels:
[1] = AUC (0 to infinity) in C57BL/6 mouse at 5 mg/kg, iv; type: ADME, organism-based; set-up: time infinity, route intravenous, dose 5 mg/kg; conditions: in vivo
How it was run: (§1)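 Male C57BL/6 mice, n = 3, dosed IV at 5 mg/kg, IP at 10 mg/kg or by oral gavage (PO) at 10 mg/kg. All doses formulated in DMSO:cremophor:0.9% NaCl = 5:5:90. AUC from time zero to infinity (h*ng/mL) was derived from plasma drug levels and is reported as the mean of the males.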

[2] = Intrinsic clearance in rat liver microsomes at 1 uM preincubated for 5 mins followed by NADPH addition and measured upto 60 mins by LC-MS analysis; type: ADME, Microsome; conditions: time 65 min, read-out: CLH
[3] = biological target: T1, Hepatic sodium/bile acid cotransporter (Mus musculus, UniProt O08705); assay: Inhibition of mouse NTCP-mediated [3H]-TCA uptake expressed in human HepG2 cells at 2 uM incubated for 2 hrs followed by substrate addition and measured for 10 mins by microbeta liquid scintillation counter analysis; type: cell-based; conditions: hepg2, 2.167 h, time 130 min
T1 sequence (O08705 whole entry): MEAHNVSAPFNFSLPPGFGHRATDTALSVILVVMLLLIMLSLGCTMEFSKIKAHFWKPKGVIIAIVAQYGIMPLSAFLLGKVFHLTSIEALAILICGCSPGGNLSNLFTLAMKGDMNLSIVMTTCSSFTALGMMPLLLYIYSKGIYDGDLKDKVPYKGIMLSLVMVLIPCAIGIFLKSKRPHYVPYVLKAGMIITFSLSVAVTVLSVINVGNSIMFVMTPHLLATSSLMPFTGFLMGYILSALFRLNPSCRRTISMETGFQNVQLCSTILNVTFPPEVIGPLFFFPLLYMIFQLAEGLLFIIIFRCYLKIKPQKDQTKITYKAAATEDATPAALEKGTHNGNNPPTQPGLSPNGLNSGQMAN
How it was run: (§2)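 HepG2 cells expressing NTCP (human, mouse, monkey or tree shrew) seeded 4–6 h, PMM 20–24 h; compound 2 h, then Na+ Ringer's buffer with 2 μM 3H-TCA, 37 °C 10 min; PBS washes, lysis in 1% Triton X-100, scintillation counting. Single-concentration lines at 2 μM.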

Hepatitis delta virus [4] = assay: Antiviral activity against HDV infected in NTCP-edited FVB mouse assessed as decrease in viral RNA levels in liver at 30 mg/kg, po administered for 8 days via gavage followed by HDV challenge at day 2 and measured at day 8 post infection by qPCR analysis; conditions: time 8.0 day
[5] = AUC (0 to infinity) in C57BL/6 mouse at 10 mg/kg, po; type: ADME, organism-based; set-up: route oral, time infinity, dose 10 mg/kg; conditions: in vivo; how it was run: as §1
Hepatitis delta virus [6] = assay: Antiviral activity […] infected in C57B/L transgenic mouse harbouring human NTCP assessed as decrease in viral RNA levels in liver at 40 mg/kg, ip administered as single dose followed by HDV challenge at day 2 and measured at day 8 post infection by qPCR analysis; type: functional, organism-based; conditions: time 8.0 day
How it was run: (§3)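 Neonatal hNTCP-transgenic C57B/L mice received 40 mg/kg i.p. before HDV inoculation, either once or on two consecutive days (n = 4 per group; vehicle group n = 5). HDV was given at 5 × 10⁹ Geq i.p. on day 9 after birth, and mice were sacrificed on day 15. Liver RNA was assayed by RT-qPCR on cDNA from 20 ng RNA, with NTCP mRNA also measured. Group medians are shown.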

[7] = biological target: T2, Hepatic sodium/bile acid cotransporter (Homo sapiens, UniProt Q14973); assay: Inhibition of Myr95F binding to human NTCP expressed in HepG2 cells assessed as decrease in cell membrane staining at 1 uM incubated for 2 hrs by fluorescence staining based analysis; conditions: hepg2, 2 h
T2 sequence (Q14973 whole entry): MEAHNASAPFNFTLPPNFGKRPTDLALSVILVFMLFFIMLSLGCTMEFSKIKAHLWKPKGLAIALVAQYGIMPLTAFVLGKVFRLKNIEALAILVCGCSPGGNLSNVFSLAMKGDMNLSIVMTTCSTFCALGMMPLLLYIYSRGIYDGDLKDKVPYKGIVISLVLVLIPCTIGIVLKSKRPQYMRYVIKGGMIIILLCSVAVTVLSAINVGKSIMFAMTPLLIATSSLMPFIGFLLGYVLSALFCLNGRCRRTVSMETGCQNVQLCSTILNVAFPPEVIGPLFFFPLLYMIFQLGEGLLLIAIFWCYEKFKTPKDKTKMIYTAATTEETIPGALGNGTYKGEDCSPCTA
How it was run: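 HepG2-NTCP cells stained with fluorescent Myr59F pre-S1 peptide in presence of DMSO, compound (1 μM) or Myr47 (200 nM); membrane staining intensity quantified.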

HepG2 [8] = assay: Inhibition of tree shrew NTCP-mediated [3H]-TCA uptake expressed in human HepG2 cells at 2 uM incubated for 2 hrs followed by substrate addition and measured for 10 mins by microbeta liquid scintillation counter analysis; type: cell-based; conditions: Scandentia; how it was run: as §2
[9] = Tmax in C57BL/6 mouse at 10 mg/kg, po; type: ADME, organism-based; conditions: in vivo
How it was run: (§4)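 Male C57BL/6 mice (n = 3), single dose IV 5 mg/kg, IP 10 mg/kg or PO 10 mg/kg in DMSO:cremophor:0.9% NaCl 5:5:90; plasma parameters reported as means.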

[10] = Cmax in C57BL/6 mouse at 10 mg/kg, ip; type: ADME, organism-based; set-up: route intraperitoneal, dose 10 mg/kg; conditions: in vivo; how it was run: as §4
HepG2 [11] = assay: (§5) Antiviral activity against HBV genotype C infected in human HepG2-NTCP cells assessed as reduction in HBeAg secretion at 2 uM cells inoculated with virus for 4 hrs at room temperature and 37 degree C for 24 hrs followed inoculum changed with PMM medium for every 2 days until day 5 post infection by ELISA; type: functional, cell-based; conditions: time 28.0 hrs
How it was run: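 HepG2-NTCP cells seeded 4–6 h, then primary maintenance medium 20–24 h; virus inoculum plus compound dilutions 4 h at room temperature, then 37 °C 24 h; medium changed every 2 days to PMM with 2% FBS until day 5 post infection. Secreted HBeAg measured by ELISA; IC50 by nonlinear regression from six or more points, three repeats.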

[12] = AUC (0 to infinity) in C57BL/6 mouse at 10 mg/kg, ip; type: ADME, organism-based; set-up: time infinity, route intraperitoneal, dose 10 mg/kg; conditions: in vivo; how it was run: as §1
[13] = Intrinsic clearance in mouse liver microsomes at 1 uM preincubated for 5 mins followed by NADPH addition and measured upto 60 mins by LC-MS analysis; type: ADME, Microsome; conditions: read-out: CLH
How it was run: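 Human or mouse liver microsomes, final 1 mg/mL in 0.05 M phosphate buffer pH 7.4; compound final 1 μM, preincubated 37 °C 5 min, started with 1 mM NADPH; sampled at 0, 5, 15, 30, 60 min, methanol quench, −20 °C 1 h, centrifuged, supernatant by LC–MS.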

Hepatitis delta virus [14] = assay: Antiviral activity against HDV infected in C57B/L transgenic mouse harbouring human NTCP assessed as decrease in viral RNA levels in liver at 40 mg/kg, ip administered for 2 consecutive days followed by HDV challenge at day 2 and measured at day 8 post infection by qPCR analysis; type: functional, organism-based; conditions: time 8.0 day; how it was run: as §3
Hepatitis B virus = assay: as §5, with “HBV” for “HBV genotype C”, “in HBV viral transcription” for “in HBeAg secretion”, “at 10” for “at 2”, “by DIG-labelled GAPDH based northern blot analysis” for “by ELISA”; type: functional, organism-based; conditions: time 28.0 hrs
How it was run: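 Infected HepG2-NTCP cells given compound either with the HBV inoculum or at dpi 3–5; RNA extracted with TRIzol, run on 1.0% agarose–formaldehyde/MOPS gel. Northern blot as for Southern, probed with DIG-labelled full-length HBV genome plus DIG-labelled GAPDH probe.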

CC[C@@H]1NC(=O)[C@H]([C@@H]2O[C@@H](Sc3cccc(OCc4ccccc4)c3)C[C@H]2C)N(C)C(=O)[C@H](C(C)C)N(C)C(=O)[C@H](CC(C)C)N(C)C(=O)[C@H](CC(C)C)N(C)C(=O)[C@@H](C)NC(=O)[C@H](C)NC(=O)[C@H](CC(C)C)N(C)C(=O)[C@H](C(C)C)NC(=O)[C@H](CC(C)C)N(C)C(=O)CN(C)C1=O
AUC(0-inf) [1]: 39700 ng·h/mL | microsomal CLint at 1 µM [2]: 2.2 µL/min/mg | inhibition (INH) [3]: Active | Activity (Hepatitis delta virus [4]): Active | AUC(0-inf) [5]: 14500 ng·h/mL | Activity (Hepatitis delta virus [6]): Active | inhibition (INH) [7]: Active | inhibition (HepG2 [8]): Active | Tmax [9]: 1 h | Cmax [10]: 12400 ng/mL | Activity (HepG2 [11]): Active | AUC(0-inf) [12]: 87400 ng·h/mL | microsomal CLint at 1 µM [13]: 4.1 µL/min/mg | Activity (Hepatitis delta virus [14]): Active | Activity (Hepatitis B virus): Active

— ChEMBL document CHEMBL4706643 (J Med Chem, 2021)
